The text below walks through data of ChEMBL document CHEMBL1157464, “1-[(3-Aryloxy-3-aryl)propyl]-1H-imidazoles, new imidazoles with potent activity against Candida albicans and dermatophytes. Synthesis, structure-activity relationship, and molecular modeling studies” (J Med Chem, 2008).

Data set [1] deals with Arthrodermataceae. Briefly: Antifungal activity against dermatophytes at 28 degC after 7 days by broth microdilution test. The format is functional. Conditions: 168 h. In a few lines: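 Ten clinical isolates (two M. canis, five M. gypseum, three T. mentagrophytes) tested by NCCLS M38-A broth microdilution in MOPS-buffered RPMI 1640, pH 7.0, over 0.25–128 µg/mL. Conidial/hyphal suspension from PDA slants (28 °C, 7 days) adjusted to 65–70% transmittance at OD530, then diluted 1:50.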
On the technique in general: In broth dilution the organism is exposed to a series of concentrations in liquid medium.

The subject of data set [2] is Arthrodermataceae. As to the kind of experiment: Antifungal activity against dermatophytes at 28 degC after 5 days by broth microdilution test. The settings on record: for MFC: Arthrodermataceae.
Data set [3] relates to Arthrodermataceae. Briefly: Antifungal activity against dermatophytes at 28 degC after 48 to 96 hrs by broth microdilution test.
The subject of data set [4] is Candida albicans. As to the kind of experiment: Antifungal activity against Candida albicans ATCC 10261 at 35 degC after 48 to 96 hrs by broth microdilution test. The format is functional. Conditions: for MFC: Candida albicans, ATCC 10261, read-out: MFC. In a few lines: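 Minimal fungicidal concentration for Candida. […] MFC is the lowest concentration allowing fewer than two colonies (99% killing).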

For a further data set, the system named is Candida parapsilosis. Briefly: Antifungal activity against Candida parapsilosis ATCC 22019 at 35 degC after 48 hrs by broth microdilution test. Conditions: Lodderomyces parapsilosis, ATCC 22019, 48 h; for MFC: read-out: MFC; for MIC: read-out: MIC. The format is functional. In a few lines:
(§1)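 Broth microdilution per NCCLS M27-A2. Stocks in 100% DMSO, diluted in RPMI 1640 with 0.165 M MOPS at pH 7.0; final range 0.25–128 µg/mL. Inoculum 1000–5000 cells/mL from SDA subcultures. […] C. parapsilosis ATCC22019 served as QC strain.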

For data set [5], the system named is Candida albicans. Briefly: Antifungal activity against Candida albicans ATCC 10261 at 35 degC after 48 hrs by broth microdilution test. The format is functional. Conditions: Candida albicans, ATCC 10261, 48 h; for MIC: read-out: MIC; for MIC50: read-out: MIC50; for MIC90: read-out: MIC90. The gist of the method:
as §1

Data set [6] can be described thus: Cytotoxicity against human U937 cells assessed as reduction of cell viability after 24 hrs by MTT assay. The format is cell-based, U-937. In a few lines: (§2)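 U937 and K562 cells, from ATCC, plated at 5 × 10^4/mL in phenol-red-free RPMI-1640 with 20% FBS and penicillin/streptomycin. Compounds added 2 h later at 25–100 µg/mL, then 24 h at 37 °C. MTT at 1 mg/mL for 3 h, formazan dissolved in isopropanol with 0.1 N HCl, absorbance read at 570 nm. CC50 is the concentration reducing viability by 50% versus the drug-free control.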
In general terms: Tetrazolium dyes change colour on reduction, which living cells bring about.

The nature of data set [7]: Cytotoxicity against human K562 cells after assessed as reduction of cell viability 24 hrs by MTT assay. The format is cell-based. In a few lines: as §2

≈ marks a conversion by molar mass, not a printed value.

Broadly, the MIC is the smallest concentration in the dilution series that meets the test's criterion for growth inhibition. A word on the MIC50: it is the lowest concentration that inhibits either 50% of growth or 50% of the strains tested, depending on the study. The MIC90 is the lowest concentration that inhibits either 90% of growth or 90% of the strains tested, depending on the study. What is called MFC is the lowest tested concentration that kills the fungus rather than only halting it. Consider `Fc1ccc(C(CCn2ccnc2)Oc2ccccc2)cc1` (configuration not stated), for which the MIC with Arthrodermataceae [1] stood at 16.1 µg/mL (≈ 54.3 µM); with Candida parapsilosis, 8 µg/mL (≈ 27 µM); with Candida albicans [5], 32.1 µg/mL (≈ 108 µM). Further, the MIC50 in the data set with Arthrodermataceae [1] worked out at 16 µg/mL (≈ 54 µM); in the data set with Candida albicans [5], 32 µg/mL (≈ 108 µM). Also, the MIC90 was 16 µg/mL (≈ 54 µM) in the data set on Arthrodermataceae [1] and 64 µg/mL (≈ 216 µM) with Candida albicans [5]. In addition, the MFC90 in the data set on Arthrodermataceae [2] was 32 µg/mL (≈ 108 µM); against Candida albicans [4], 64 µg/mL (≈ 216 µM). Moreover, the figures for the MFC against Arthrodermataceae [2], in the data set on Candida albicans [4] and in the data set with Candida parapsilosis were 28.5 µg/mL (≈ 96.2 µM), 57.6 µg/mL (≈ 194 µM) and 32 µg/mL (≈ 108 µM), respectively. Moreover, the results for the MFC50 in the data set with Arthrodermataceae [3] and with Candida albicans [4] were 32 µg/mL (≈ 108 µM) and 64 µg/mL (≈ 216 µM), respectively.
By CC50 is commonly meant the concentration at which the toxic effect on the cells reaches its halfway point. `Cc1ccc(OC(Cn2ccnc2)c2ccc(Cl)cc2)cc1` (configuration not stated): the CC50 at 24 h is 150 µM in data set [6] and 99 µM in data set [7]. Besides, the MFC in the data set on Candida albicans [4] is 32 µg/mL (≈ 102 µM). In addition, the MIC turned out to be 4 µg/mL (≈ 12.8 µM) with Candida parapsilosis and 22.3 µg/mL (≈ 71.3 µM) with Candida albicans [5]. For the same compound, in the data set with Candida albicans [5], the MIC50 was 16 µg/mL (≈ 51.2 µM). Also, the MIC90 with Candida albicans [5] came to 32 µg/mL (≈ 102 µM).
On to `Cc1ccc(C(CCn2ccnc2)Oc2ccc(Cl)cc2Cl)cc1` (configuration not stated), for which the values for the MIC in the data set on Arthrodermataceae [1], in the data set with Candida parapsilosis and in the data set on Candida albicans [5] were 12 µg/mL (≈ 33.2 µM), 1 µg/mL (≈ 2.77 µM) and 3.15 µg/mL (≈ 8.72 µM), respectively. Also, the values for the MIC50 against Arthrodermataceae [1] and in the data set on Candida albicans [5] were 8 µg/mL (≈ 22.1 µM) and 4 µg/mL (≈ 11.1 µM), respectively. The figures for the MIC90 against Arthrodermataceae [1] and in the data set with Candida albicans [5] were 16 µg/mL (≈ 44.3 µM) and 4 µg/mL (≈ 11.1 µM), respectively. Besides, the figures for the MFC90 against Arthrodermataceae [2] and in the data set on Candida albicans [4] were 32 µg/mL (≈ 88.6 µM) and 16 µg/mL (≈ 44.3 µM), respectively. Further, the MFC in the data set on Arthrodermataceae [2] worked out at 24 µg/mL (≈ 66.4 µM); in the data set on Candida albicans [4], 8.4 µg/mL (≈ 23.3 µM); with Candida parapsilosis, 4 µg/mL (≈ 11.1 µM). Moreover, the MFC50 with Arthrodermataceae [3] stood at 16 µg/mL (≈ 44.3 µM); in the data set with Candida albicans [4], 8 µg/mL (≈ 22.1 µM). Further, the CC50 at 24 h turned out to be 150 µM in data set [6] and 97 µM in data set [7].
As to `CC(C)c1ccc(OC(CCn2ccnc2)c2ccc(Cl)cc2)cc1` (configuration not stated), the CC50 at 24 h in data set [6] worked out at 208 µM. Besides, in the data set with Candida albicans [4], the MFC50 was 32 µg/mL (≈ 90.2 µM), the MFC90 is 32 µg/mL (≈ 90.2 µM) and the MFC was 25.5 µg/mL (≈ 71.9 µM). Besides, in the data set on Candida parapsilosis, the MFC was 32 µg/mL (≈ 90.2 µM) and the MIC came to 8 µg/mL (≈ 22.5 µM). In addition, in the data set with Candida albicans [5], the minimum inhibitory concentration (MIC) worked out at 18.5 µg/mL (≈ 52.1 µM), the MIC50 stood at 8 µg/mL (≈ 22.5 µM) and the MIC90 is 32 µg/mL (≈ 90.2 µM). Also, the CC50 at 24 h in data set [7] was 138 µM.
As for `CCc1ccc(OC(CCn2ccnc2)c2ccc(C)cc2)cc1` (configuration not stated), the CC50 at 24 h in data set [6] was found to be 152 µM. Further, in the data set with Candida albicans [4], the MFC50 was found to be 32 µg/mL (≈ 99.9 µM), the MFC90 came out at 32 µg/mL (≈ 99.9 µM) and the MFC came out at 28 µg/mL (≈ 87.4 µM). Further, in the data set on Candida parapsilosis, the MFC turned out to be 8 µg/mL (≈ 25 µM) and the MIC is 4 µg/mL (≈ 12.5 µM). In the data set on Candida albicans [5], the MIC is 8.7 µg/mL (≈ 27.2 µM), the MIC50 turned out to be 4 µg/mL (≈ 12.5 µM) and the MIC90 was determined as 16 µg/mL (≈ 49.9 µM). The CC50 at 24 h in data set [7] amounted to 136 µM.
In the case of `Clc1ccc(C(CCn2ccnc2)Oc2cc(Cl)cc(Cl)c2)cc1` (configuration not stated), the minimum inhibitory concentration (MIC) in the data set on Arthrodermataceae [1] worked out at 5 µg/mL (≈ 13.1 µM); in the data set on Candida parapsilosis, 1 µg/mL (≈ 2.62 µM); in the data set with Candida albicans [5] it was 7.7 µg/mL (≈ 20.2 µM). For the same compound, the MIC50 against Arthrodermataceae [1] amounted to 4 µg/mL (≈ 10.5 µM); in the data set with Candida albicans [5] it was 8 µg/mL (≈ 21 µM). Also, the results for the MIC90 with Arthrodermataceae [1] and in the data set with Candida albicans [5] were 8 µg/mL (≈ 21 µM) and 16 µg/mL (≈ 41.9 µM), respectively. The MFC90 against Arthrodermataceae [2] and against Candida albicans [4] was 16 µg/mL (≈ 41.9 µM) in each case. Moreover, the MFC against Arthrodermataceae [2] stood at 10 µg/mL (≈ 26.2 µM); in the data set on Candida albicans [4] it was 16.5 µg/mL (≈ 43.2 µM); in the data set with Candida parapsilosis it was 4 µg/mL (≈ 10.5 µM). Further, the MFC50 worked out at 8 µg/mL (≈ 21 µM) against Arthrodermataceae [3] and 16 µg/mL (≈ 41.9 µM) against Candida albicans [4]. The results for the CC50 at 24 h in data set [6] and in data set [7] were 180 µM and 135 µM, respectively.
On to `Cc1ccc(C(CCn2ccnc2)Oc2ccc(C)cc2Cl)cc1` (configuration not stated), for which, in data set [6], the CC50 at 24 h is 151 µM. For the same compound, in the data set with Candida albicans [4], the MFC50 turned out to be 32 µg/mL (≈ 93.9 µM), the MFC90 was found to be 32 µg/mL (≈ 93.9 µM) and the MFC turned out to be 24 µg/mL (≈ 70.4 µM). Besides, in the data set on Candida parapsilosis, the MFC came to 8 µg/mL (≈ 23.5 µM) and the MIC was determined as 4 µg/mL (≈ 11.7 µM). Further, in the data set with Candida albicans [5], the minimal inhibitory concentration (MIC) worked out at 6.5 µg/mL (≈ 19.1 µM), the MIC50 came out at 8 µg/mL (≈ 23.5 µM) and the MIC90 came out at 8 µg/mL (≈ 23.5 µM). Moreover, the CC50 at 24 h in data set [7] came out at 123 µM.
For the compound `Clc1ccc(OC(CCn2cncn2)c2ccccc2)c(Cl)c1` (configuration not stated), in the data set with Arthrodermataceae [1], the minimum inhibitory concentration (MIC) turned out to be 22.4 µg/mL (≈ 64.3 µM), the MIC50 stood at 16 µg/mL (≈ 45.9 µM) and the MIC90 was determined as 32 µg/mL (≈ 91.9 µM). Besides, in the data set with Arthrodermataceae [2], the MFC90 came to 64 µg/mL (≈ 184 µM) and the MFC came out at 44.8 µg/mL (≈ 129 µM). The MFC50 against Arthrodermataceae [3] was found to be 32 µg/mL (≈ 91.9 µM). In the data set with Candida albicans [4], the MFC50 was above 128 µg/mL, the MFC90 is above 128 µg/mL and the minimal fungicidal concentration (MFC) was above 128 µg/mL. For the same compound, in the data set with Candida parapsilosis, the minimal fungicidal concentration (MFC) worked out at 64 µg/mL (≈ 184 µM) and the MIC came out at 32 µg/mL (≈ 91.9 µM). In addition, in the data set on Candida albicans [5], the MIC is above 128 µg/mL, the MIC50 is above 128 µg/mL and the MIC90 is above 128 µg/mL.
